{"source": "ChEMBL document CHEMBL4325827", "about": "“Bifidenone: Structure-Activity Relationship and Advanced Preclinical Candidate” (J Med Chem, 2018)", "key": {"LOX IMVI": {"tested_on": "LOX IMVI", "assay": "Antitumor activity against human LOXIMVI cells xenografted in Crl:NU(NCr)-Foxn1 nu mouse assessed as tumor growth inhibition at 30 mg/kg, ip qd for 7 consecutive days relative to control", "format": "functional", "conditions": "read-out: TGI; call rule not given here", "method_in_brief": "(§1)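 Female athymic nude mice bearing subcutaneous xenografts, started from cultured cells (NCI-H460, Calu-6, NCI-H69, LOX-IMVI) or from serially passaged tumour fragments (NCI-H522). Mice were grouped into vehicle and treatment arms at tumour volumes of about 75-200 mm3. Dosing was ip at 5-10 mL/kg in 22% ethanol, 38% PEG400, 40% 20 mM Na citrate pH 5.0. Caliper volumes were taken as (length × width2)/2. Treated and control delta weights were median tumour weight minus staging-day median.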"}, "UO-31 [1]": {"tested_on": "UO-31", "assay": "Antiproliferative activity against taxane-resistant human UO31 cells after 72 hrs by CellTiter 96 aqueous nonradioactive cell proliferation assay", "format": "functional, cell-based", "conditions": "UO-31, 72 h"}, "[2]": {"assay": "Toxicity in Crl:NU(NCr)-Foxn1 nu mouse xenografted with human Calu6 cells assessed as mortality at 50 mg/kg, ip qd administered for 3 consecutive days followed by 2 days of rest for 4 cycles", "format": "organism-based", "conditions": "in vivo, 48 h", "method_in_brief": "(§2)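 Female athymic nude mice bearing subcutaneous xenografts started from cultured human tumor cells. Mice were split into vehicle and treatment groups once tumors reached about 75-200 mm3. Dosing was ip at 5-10 mL/kg in 22% ethanol, 38% PEG400, 40% 20 mM Na citrate pH 5.0. Deaths per group were recorded alongside maximum mean bodyweight loss.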"}, "OVCAR-4": {"tested_on": "OVCAR-4", "assay": "Antiproliferative activity against taxane-resistant human OVCAR4 cells after 72 hrs by CellTiter 96 aqueous nonradioactive cell proliferation assay", "format": "functional, cell-based", "conditions": "OVCAR-4, 72 h", "method_in_brief": "(§3)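 Antiproliferation in cultured tumour cells, at least 3 replicate wells per concentration per experiment. NCI-H460 came from ATCC. M14, NCI/ADR-RES, OVCAR-4, HCT-15, ACHN and SF-295 came from the National Cancer Institute. IC50 reported from single experiments where no SD is given.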"}, "EKVX": {"tested_on": "EKVX", "assay": "Antiproliferative activity against taxane-resistant human EKVX cells after 72 hrs by CellTiter 96 aqueous nonradioactive cell proliferation assay", "format": "functional, cell-based"}, "[3]": {"assay": "Toxicity in Crl:NU(NCr)-Foxn1 nu mouse xenografted with human Calu6 cells assessed as mortality at 60 mg/kg, ip qd administered for 3 consecutive days followed by 2 days of rest for 4 cycles", "format": "organism-based", "conditions": "in vivo, 48 h", "method_in_brief": "as §2"}, "HCT-15 [4]": {"tested_on": "HCT-15", "assay": "Potency index, ratio of paclitaxel IC50 to compound IC50 for taxane-resistant human HCT15 cells after 72 hrs by CellTiter 96 aqueous nonradioactive cell proliferation assay", "format": "functional"}, "[5]": {"assay": "Toxicity in Crl:NU(NCr)-Foxn1 nu mouse xenografted with human NCI-H69 cells assessed as mortality at 60 mg/kg, ip dosed on day 1 followed by 4 days rest and subsequently dosed at 60 mg/kg, ip qd administered for 3 consecutive days followed by 2 days of rest for 2 cycles", "format": "organism-based", "conditions": "in vivo", "method_in_brief": "as §2"}, "SF-295": {"tested_on": "SF-295", "assay": "Potency index, ratio of paclitaxel IC50 to compound IC50 for taxane-resistant human SF295 cells after 72 hrs by CellTiter 96 aqueous nonradioactive cell proliferation assay", "format": "functional"}, "UO-31 [6]": {"tested_on": "UO-31", "assay": "Potency index, ratio of paclitaxel IC50 to compound IC50 for taxane-resistant human UO31 cells after 72 hrs by CellTiter 96 aqueous nonradioactive cell proliferation assay", "format": "functional"}, "[7]": {"assay": "Toxicity in Crl:NU(NCr)-Foxn1 nu mouse xenografted with human LOX-IMVI cells assessed as maximum body weight loss at 30 mg/kg, ip qd administered for 7 consecutive days measured after 5 days post dose relative to control", "format": "organism-based", "conditions": "in vivo, 120 h", "method_in_brief": "as §1"}, "NCI-H69": {"tested_on": "NCI-H69", "assay": "Antitumor activity against human NCI-H69 cells xenografted in Crl:NU(NCr)-Foxn1 nu mouse assessed as tumor growth inhibition at 70 mg/kg, ip dosed on day 1 followed by 4 days rest and subsequently dosed at 70 mg/kg, ip qd administered for 3 consecutive days followed by 2 days of rest for 2 cycles relative to control", "format": "functional", "conditions": "read-out: TGI", "method_in_brief": "as §1"}, "Calu-6 [8]": {"tested_on": "Calu-6", "assay": "Antitumor activity against human Calu6 cells xenografted in Crl:NU(NCr)-Foxn1 nu mouse assessed as tumor growth inhibition at 60 mg/kg, ip qd administered for 3 consecutive days followed by 2 days of rest for 4 cycles relative to control", "format": "functional", "conditions": "Calu-6, ip, 48 h, read-out: TGI", "method_in_brief": "as §1"}, "[9]": {"assay": "Toxicity in Crl:NU(NCr)-Foxn1 nu mouse xenografted with human NCI-H460 cells assessed as maximum body weight loss at 40 mg/kg, ip qd administered for 3 consecutive days followed by 2 days of rest for 3 cycles measured after 7 days post dose relative to control", "format": "organism-based", "conditions": "in vivo, 168 h", "method_in_brief": "as §1"}, "NCI-H522": {"tested_on": "NCI-H522", "assay": "Antitumor activity against human NCI-H522 cells xenografted in Crl:NU(NCr)-Foxn1 nu mouse assessed as tumor growth inhibition at 50 mg/kg, ip qd administered for 3 consecutive days followed by 2 days of rest for 3 cycles relative to control", "format": "functional", "conditions": "48 h, read-out: TGI", "method_in_brief": "as §1"}, "[10]": {"assay": "Toxicity in Crl:NU(NCr)-Foxn1 nu mouse xenografted with human […] cells assessed as maximum body weight loss at 60 mg/kg, ip qd administered for 3 consecutive days followed by 2 days of rest for 3 cycles measured after 3 days post dose relative to control", "format": "organism-based", "conditions": "in vivo, 72 h", "method_in_brief": "as §1"}, "NCI-H460": {"tested_on": "NCI-H460", "assay": "Antiproliferative activity against human NCI-H460 cells after 72 hrs by CellTiter 96 aqueous nonradioactive cell proliferation assay", "format": "functional, cell-based", "conditions": "NCI-H460, 72 h", "method_in_brief": "as §3"}, "Calu-6 [11]": {"tested_on": "Calu-6", "assay": "Antitumor activity against human Calu6 cells xenografted in Crl:NU(NCr)-Foxn1 nu mouse assessed as tumor growth inhibition at 50 mg/kg, ip qd administered for 3 consecutive days followed by 2 days of rest for 4 cycles relative to control", "format": "functional", "conditions": "Calu-6, ip, 48 h, read-out: TGI", "method_in_brief": "as §1"}, "[12]": {"assay": "Toxicity in Crl:NU(NCr)-Foxn1 nu mouse xenografted with human NCI-H460 cells assessed as mortality at 40 mg/kg, ip qd administered for 3 consecutive days followed by 2 days of rest for 3 cycles", "format": "organism-based", "conditions": "in vivo, 48 h", "method_in_brief": "as §2"}, "[13]": {"assay": "Plasma concentration in Crl:NU(NCr)-Foxn1 nu mouse xenografted with human NCI-H460 cells at 40 mg/kg, ip injected via vehicle solution measured at 1 hr post injection by LC-MS analysis", "format": "ADME, organism-based", "conditions": "in vivo", "method_in_brief": "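Male Nu/Nu mice, some bearing NCI-H460 or LOX-IMVI xenografts, given a single ip dose at 3 mL/kg. Organic vehicle components were dissolved first, with the aqueous part added gradually. Mice were euthanized at 1 h or 3 h. Cardiac blood was taken into NaEDTA/NaF plasma separator tubes. Quantification used loratadine internal standard against a spiked blank-plasma curve. Tumours were run as duplicate ~200 mg samples homogenized in 3% SDS and extracted twice with ethyl acetate, assuming 1 g tissue = 1 mL.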"}, "[14]": {"assay": "Toxicity in Crl:NU(NCr)-Foxn1 nu mouse xenografted with human […] cells assessed as mortality at 60 mg/kg, ip qd administered for 3 consecutive days followed by 2 days of rest for 3 cycles", "format": "organism-based", "conditions": "in vivo, 48 h", "method_in_brief": "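Female athymic nude mice bearing subcutaneous NCI-H522 xenografts started from tumor fragments kept by continuous in vivo passage. Mice were grouped once tumors reached about 75-200 mm3. Dosing was ip at 5-10 mL/kg in 22% ethanol, 38% PEG400, 40% 20 mM Na citrate pH 5.0. Deaths per group were recorded with maximum mean bodyweight loss.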"}, "HCT-15 [15]": {"tested_on": "HCT-15", "assay": "Antiproliferative activity against taxane-resistant human HCT15 cells after 72 hrs by CellTiter 96 aqueous nonradioactive cell proliferation assay", "format": "functional, cell-based", "conditions": "HCT-15, 72 h", "method_in_brief": "as §3"}}, "data": [{"smiles": "C=CC[C@H]1C[C@]2([C@H](C)Cc3cc(O)c(OC)cc3F)OCOC2=CC1=O", "values": [{"measurement": "inhibition in vivo at 30 mg/kg", "setting": "LOX IMVI", "value": 63, "unit": "%"}, {"measurement": "IC50", "setting": "UO-31 [1]", "value": 7, "unit": "nM"}, {"measurement": "Activity", "setting": "[2]", "value": "Non-Toxic"}, {"measurement": "IC50", "setting": "OVCAR-4", "value": 8, "unit": "nM"}, {"measurement": "IC50", "setting": "EKVX", "value": 7, "unit": "nM"}, {"measurement": "Activity", "setting": "[3]", "value": "Non-Toxic"}, {"measurement": "Ratio IC50", "setting": "HCT-15 [4]", "value": 14}, {"measurement": "Activity", "setting": "[5]", "value": "Non-Toxic"}, {"measurement": "Ratio IC50", "setting": "SF-295", "value": 6}, {"measurement": "Ratio IC50", "setting": "UO-31 [6]", "value": 34}, {"measurement": "Activity", "setting": "[7]", "value": 9, "unit": "%"}, {"measurement": "inhibition in vivo at 70 mg/kg", "setting": "NCI-H69", "value": 84, "unit": "%"}, {"measurement": "inhibition in vivo at 60 mg/kg", "setting": "Calu-6 [8]", "value": 63, "unit": "%"}, {"measurement": "Activity", "setting": "[9]", "value": 7, "unit": "%"}, {"measurement": "inhibition in vivo at 50 mg/kg", "setting": "NCI-H522", "value": 69, "unit": "%"}, {"measurement": "Activity", "setting": "[10]", "value": 9, "unit": "%"}, {"measurement": "IC50", "setting": "NCI-H460", "value": 15, "unit": "nM"}, {"measurement": "inhibition in vivo at 50 mg/kg", "setting": "Calu-6 [11]", "value": 76, "unit": "%"}, {"measurement": "Activity", "setting": "[12]", "value": "Toxic"}, {"measurement": "Drug uptake", "setting": "[13]", "value": "Active"}, {"measurement": "Activity", "setting": "[14]", "value": "Non-Toxic"}, {"measurement": "IC50", "setting": "HCT-15 [15]", "value": 14, "unit": "nM"}]}]}
